# Assay results collected from several papers.
# Compare with care: the assays were run in different laboratories.
# Cell line: HCT-15
# Read-out: cell growth or viability
SMILES,test,conditions,endpoint,value
COc1cc(Nc2nccc(-c3cnn4nc(OC)ccc34)n2)cc(C(F)(F)F)c1,ATP luminescence,,IC50,0.36 µM
COc1ccc(C(=O)/C=C/c2cccc(Cl)c2Cl)cc1S(N)(=O)=O,SRB,48 h,GI50,1.3 µM
COc1cccc(Oc2ccccc2NC(=O)CNC(=O)c2cccc3ccccc23)c1,SRB,48 h,GI50,0.129 µM
CC(C)c1cccc(C(C)C)c1-n1ccn(-c2c(C(C)C)cccc2C(C)C)c1=[Se],MTT,72 h,IC50,14.8 µM
S=C([S][Au-][P+](CCCCCC[P+]([Au-][S]C(=S)n1cccn1)(c1ccccc1)c1ccccc1)(c1ccccc1)c1ccccc1)n1cccn1,,,GI50,2.88 µM
COc1ccc(C(=O)/C=C/c2ccc3c(c2)OCCO3)cc1S(N)(=O)=O,SRB,10 µM,inhibition,58%
Cc1c(C)n(-c2c(C(C)C)cccc2C(C)C)c(=[Se])n1-c1c(C(C)C)cccc1C(C)C,MTT,72 h,IC50,16.2 µM
O=C(O)CCCc1ccccc1,MTT,72 h,IC50,> 50 µM
COc1cccc2c1C(=O)c1c(O)c3c(c(O)c1C2=O)C[C@@](O)(C(=O)CO)C[C@@H]3O[C@H]1C[C@H](N)[C@H](O)[C@H](C)O1,MTT,24 h,IC50,6.6 µM
Cc1cc(C)n(C(=S)[S][Au][PH](CCCCCC[PH]([Au][S]C(=S)n2nc(C)cc2C)(c2ccccc2)c2ccccc2)(c2ccccc2)c2ccccc2)n1,,,GI50,1.12 µM
[Se]=c1n(C23CC4CC(CC(C4)C2)C3)ccn1C12CC3CC(CC(C3)C1)C2,MTT,72 h,IC50,8.3 µM
CC(C)C[C@H](NC(=O)[C@H](Cc1ccccc1)NC(=O)c1cnccn1)B(O)O,ATP luminescence,,IC50,0.0096 µM
CC(C)[C@H](N)c1nc2cc(-c3ccncc3F)sc2c(=O)[nH]1,MTT,,IC50,0.301 µM
